Results taken from ChEMBL document CHEMBL1153373, “Effect of ring size on conformation and biological activity of cyclic cationic antimicrobial peptides” (J Med Chem, 2009).
Values after ≈ are worked out from the molar mass of the structure shown. Square brackets hold non-standard residues; d marks the D form. Peptide text beside a SMILES is read from it.

Assays:
Assay type in all cases: functional
Serratia marcescens = test: Antimicrobial activity against Serratia marcescens after 24 hrs by standard microtiter dilution method
Enterobacter cloacae = test: Antimicrobial activity against Enterobacter cloacae after 24 hrs by standard microtiter dilution method
Staphylococcus aureus = test: Antimicrobial activity against Staphylococcus aureus after 24 hrs by standard microtiter dilution method
Streptococcus pneumoniae = test: Antimicrobial activity against Streptococcus pneumoniae after 24 hrs by standard microtiter dilution method
Corynebacterium jeikeium = test: Antimicrobial activity against Corynebacterium jeikeium after 24 hrs by standard microtiter dilution method
Escherichia coli = test: Antimicrobial activity against Escherichia coli after 24 hrs by standard microtiter dilution method
[1] = system: Acinetobacter calcoaceticus; test: Antimicrobial activity against Acinetobacter calcoaceticus after 24 hrs by standard microtiter dilution method
Klebsiella pneumoniae = test: Antimicrobial activity against Klebsiella pneumoniae after 24 hrs by standard microtiter dilution method
Streptococcus mitis = test: Antimicrobial activity against Streptococcus mitis after 24 hrs by standard microtiter dilution method
[2] = system: Stenotrophomonas maltophilia; test: Antimicrobial activity against Stenotrophomonas maltophilia after 24 hrs by standard microtiter dilution method
[3] = system: Staphylococcus epidermidis; test: Antimicrobial activity against Staphylococcus epidermidis after 24 hrs by standard microtiter dilution method
Candida albicans = test: Antimicrobial activity against Candida albicans after 24 hrs by standard microtiter dilution method
Summary of the method: (§1)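 Fungal MICs were determined by standard microtitre dilution, taken as the lowest peptide concentration inhibiting growth after 24 h incubation at 37 °C.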

Streptococcus pyogenes = test: Antimicrobial activity against Streptococcus pyogenes after 24 hrs by standard microtiter dilution method
Pseudomonas aeruginosa = test: Antimicrobial activity against Pseudomonas aeruginosa after 24 hrs by standard microtiter dilution method
Enterococcus faecalis = test: Antimicrobial activity against Enterococcus faecalis after 24 hrs by standard microtiter dilution method
Cryptococcus neoformans = test: Antimicrobial activity against Cryptococcus neoformans after 24 hrs by standard microtiter dilution method; summary of the method: as §1

SMILES	MIC (Serratia marcescens) [µg/mL]	MIC (Enterobacter cloacae) [µg/mL]	MIC (Staphylococcus aureus) [µg/mL]	MIC (Streptococcus pneumoniae) [µg/mL]	MIC (Corynebacterium jeikeium) [µg/mL]	MIC (Escherichia coli) [µg/mL]	MIC [1] [µg/mL]	MIC (Klebsiella pneumoniae) [µg/mL]	MIC (Streptococcus mitis) [µg/mL]	MIC [2] [µg/mL]	MIC [3] [µg/mL]	MIC (Candida albicans) [µg/mL]	MIC (Streptococcus pyogenes) [µg/mL]	MIC (Pseudomonas aeruginosa) [µg/mL]	MIC (Enterococcus faecalis) [µg/mL]	MIC (Cryptococcus neoformans) [µg/mL]
CC(C)C[C@@H]1NC(=O)[C@H](CCCCN)NC(=O)[C@H](C(C)C)NC(=O)[C@@H]2CCCN2C(=O)[C@@H](Cc2ccc(O)cc2)NC(=O)[C@H](CC(C)C)NC(=O)[C@H](CCCCN)NC(=O)[C@H](C(C)C)NC(=O)[C@H](CCCCN)NC(=O)[C@@H]2CCCN2C(=O)[C@@H](Cc2ccc(O)cc2)NC1=O	256 (≈ 193 µM)	256 (≈ 193 µM)	16 (≈ 12 µM)	2 (≈ 1.5 µM)	2 (≈ 1.5 µM)	64 (≈ 48.1 µM)	8 (≈ 6.02 µM)	32 (≈ 24.1 µM)								
CC(C)C[C@@H]1NC(=O)[C@H](CCCCN)NC(=O)[C@H](C(C)C)NC(=O)[C@@H]2CCCN2C(=O)[C@@H](Cc2ccc(O)cc2)NC(=O)[C@H](CC(C)C)NC(=O)[C@H](CCCCN)NC(=O)[C@H](C(C)C)NC(=O)[C@H](CCCCN)NC(=O)[C@H](CC(C)C)NC(=O)[C@@H]2CCCN2C(=O)[C@@H](Cc2ccc(O)cc2)NC(=O)[C@H](C(C)C)NC1=O	256 (≈ 166 µM)	256 (≈ 166 µM)	4 (≈ 2.59 µM)	0.5 (≈ 0.324 µM)	4 (≈ 2.59 µM)	64 (≈ 41.5 µM)	4 (≈ 2.59 µM)		1 (≈ 0.649 µM)	32 (≈ 20.8 µM)	4 (≈ 2.59 µM)	32 (≈ 20.8 µM)	0.5 (≈ 0.324 µM)	256 (≈ 166 µM)	4 (≈ 2.59 µM)	
CC(C)C[C@@H]1NC(=O)[C@H](CCCCN)NC(=O)[C@H](C(C)C)NC(=O)[C@H](CCCCN)NC(=O)[C@H](CC(C)C)NC(=O)[C@@H]2CCCN2C(=O)[C@@H](Cc2ccc(O)cc2)NC(=O)[C@H](C(C)C)NC(=O)[C@H](CCCCN)NC(=O)[C@H](CCCCN)NC(=O)[C@H](C(C)C)NC(=O)[C@@H]2CCCN2C(=O)[C@@H](Cc2ccc(O)cc2)NC1=O (cyclo(KKV[dY]PLKVKL[dY]PV))		128 (≈ 82.2 µM)		0.5 (≈ 0.321 µM)			2 (≈ 1.28 µM)			16 (≈ 10.3 µM)	2 (≈ 1.28 µM)	16 (≈ 10.3 µM)	0.5 (≈ 0.321 µM)		8 (≈ 5.14 µM)	
CC(C)C[C@@H]1NC(=O)[C@H](CCCCN)NC(=O)[C@H](C(C)C)NC(=O)[C@@H]2CCCN2C(=O)[C@@H](Cc2ccc(O)cc2)NC(=O)[C@H](CC(C)C)NC(=O)[C@H](CCCCN)NC(=O)[C@H](C(C)C)NC(=O)[C@H](CCCCN)NC(=O)[C@@H]2CCCN2C(=O)[C@@H](Cc2ccc(O)cc2)NC(=O)[C@H](CCCCN)NC1=O (cyclo(KLK[dY]PKVKL[dY]PV))	256 (≈ 176 µM)	256 (≈ 176 µM)	64 (≈ 43.9 µM)	16 (≈ 11 µM)			16 (≈ 11 µM)	64 (≈ 43.9 µM)		128 (≈ 87.8 µM)	64 (≈ 43.9 µM)		2 (≈ 1.37 µM)		64 (≈ 43.9 µM)	16 (≈ 11 µM)
CC(C)C[C@@H]1NC(=O)[C@H](CCCCN)NC(=O)[C@H](C(C)C)NC(=O)[C@H](CCCCN)NC(=O)[C@@H]2CCCN2C(=O)[C@@H](Cc2ccc(O)cc2)NC(=O)[C@H](CCCCN)NC(=O)[C@H](CCCCN)NC(=O)[C@H](C(C)C)NC(=O)[C@@H]2CCCN2C(=O)[C@@H](Cc2ccc(O)cc2)NC1=O (cyclo(VKK[dY]PKVKL[dY]P))	256 (≈ 190 µM)	256 (≈ 190 µM)	256 (≈ 190 µM)	256 (≈ 190 µM)				256 (≈ 190 µM)	64 (≈ 47.6 µM)	256 (≈ 190 µM)	256 (≈ 190 µM)	256 (≈ 190 µM)		256 (≈ 190 µM)	256 (≈ 190 µM)	128 (≈ 95.2 µM)
CC(C)C[C@@H]1NC(=O)[C@H](CCCCN)NC(=O)[C@H](C(C)C)NC(=O)[C@@H]2CCCN2C(=O)[C@@H](Cc2ccc(O)cc2)NC(=O)[C@H](CC(C)C)NC(=O)[C@H](CCCCN)NC(=O)[C@H](C(C)C)NC(=O)[C@H](CCCCN)NC(=O)[C@H](CC(C)C)NC(=O)[C@H](CCCCN)NC(=O)[C@@H]2CCCN2C(=O)[C@@H](Cc2ccc(O)cc2)NC(=O)[C@H](CCCCN)NC(=O)[C@H](CCCCN)NC1=O (cyclo(VKLKK[dY]PKLKVKL[dY]P))	256 (≈ 140 µM)		64 (≈ 35 µM)		8 (≈ 4.38 µM)		2 (≈ 1.09 µM)	8 (≈ 4.38 µM)	8 (≈ 4.38 µM)			64 (≈ 35 µM)			8 (≈ 4.38 µM)	64 (≈ 35 µM)
